According to PMC11978860 (Nature Communications, 2025):

What was measured:
Type in all cases: in vivo, Drosophila melanogaster
[1] = tested on: Tip60-RNAi knockdown Drosophila larvae; settings: oral in food; for Performance in rescuing locomotor defects (in words): compared to CTB
[2] = tested on: Tip60-RNAi-2 Drosophila larvae; assay: Larval locomotor assay in second Tip60-RNAi line; settings: 100 uM, line crossing in 30 seconds
Procedure, shortened: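 elavC155-Gal4 × UAS-Tip60 RNAi-2 progeny (w1118 background) are reared from hatching on food containing the test compound in DMSO (final DMSO ≤0.01%) or vehicle. Wandering third-instar larvae are rinsed and placed on a 2.5% agar plate over a 0.5 cm × 0.5 cm grid. After 1 min acclimation, head line crossings are counted over 30 s. Analysis is one-way ANOVA with Dunnett's comparisons.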

[3] = tested on: AD-associated APP Drosophila third-instar larvae; assay: Larval locomotor assay in AD-associated APP model
Procedure, shortened: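 elavC155-Gal4/UAS-APP larvae (w1118 background), with parental crosses set on food containing the test compound in DMSO (final DMSO ≤0.01%) or DMSO alone, so larvae feed from hatching. Wandering third instars of either sex are rinsed in distilled water, placed on 2.5% agar over a 0.5 cm grid, and acclimated 1 min. Read-outs are speed (mm/s, video tracking) and head line crossings in 30 s. Analysis is one-way ANOVA with Dunnett's test.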

| SMILES | Performance in rescuing locomotor defects (in words) [1] | further results |
| --- | --- | --- |
| CCOc1ccccc1C(=O)Nc1ccc(Cl)c(C(F)(F)F)c1 [CTB, N-[4-chloro-3-(trifluoromethyl)phenyl]-2-ethoxybenzamide, reference compound] |  | Rescue of locomotor ability (in words) ([1]; 10 to 100 μM): significant rescue |
| COC(=O)CCC(=O)COc1ccccc1C(=O)Nc1ccc(Cl)c(C(F)(F)F)c1 [C2, Methyl 5-(2-{[4-chloro-3-(trifluoromethyl)phenyl]carbamoyl}phenoxy)-4-oxopentanoate] | highest performers | Rescue of locomotor deficits (in words) [2]: rescued locomotor deficits; Sustained effects to complete the assay and reach the wall (in words) [3]: sustained effects; Concentration significantly rescuing larval locomotor ability ([3]; oral in food): ≥ 50 µM |
| Cn1cc(C(=O)COc2ccccc2C(=O)Nc2ccc(Cl)c(C(F)(F)F)c2)cn1 [C1, N-[4-chloro-3-(trifluoromethyl)phenyl]-2-[2-(1-methyl-1H-pyrazol-4-yl)-2-oxoethoxy]benzamide] | low-performing |  |
| O=C(Nc1ccc(Cl)c(C(F)(F)F)c1)c1ccccc1OCC(=O)N1CCNC1=O [C4, N-[4-Chloro-3-(trifluoromethyl)phenyl]-2-[2-oxo-2-(2-oxo-1-imidazolidinyl)ethoxy]benzamide] | no effect |  |
| COC(=O)CNC(=O)COc1ccccc1C(=O)Nc1ccc(Cl)c(C(F)(F)F)c1 [C9, Methyl N-[(2-{[4-chloro-3-(trifluoromethyl)phenyl]carbamoyl}phenoxy)acetyl]glycinate] | low-performing |  |
| CNC(=O)NC(=O)COc1ccccc1C(=O)Nc1ccc(Cl)c(C(F)(F)F)c1 [C8, N-[4-Chloro-3-(trifluoromethyl)phenyl]-2-{2-[(methylcarbamoyl)amino]-2-oxoethoxy}benzamide] | highest performers |  |
| O=C(COc1ccccc1C(=O)Nc1ccc(Cl)c(C(F)(F)F)c1)NCC1CC1 [C10, N-[4-Chloro-3-(trifluoromethyl)phenyl]-2-{2-[(cyclopropylmethyl)amino]-2-oxoethoxy}benzamide] | low-performing |  |
| CCOCCC(O)COc1ccccc1C(=O)Nc1ccc(Cl)c(C(F)(F)F)c1 (stereo not shown) [C5, N-[4-Chloro-3-(trifluoromethyl)phenyl]-2-(4-ethoxy-2-hydroxybutoxy)benzamide] | highest performers |  |
| O=C(Nc1ccc(Cl)c(C(F)(F)F)c1)c1ccccc1OCC(=O)C1CCOCC1 [C7, N-[4-Chloro-3-(trifluoromethyl)phenyl]-2-[2-oxo-2-(tetrahydro-2H-pyran-4-yl)ethoxy]benzamide] | low-performing |  |
| CC(C)CNC(=O)COc1ccccc1C(=O)Nc1ccc(Cl)c(C(F)(F)F)c1 [C6, N-[4-Chloro-3-(trifluoromethyl)phenyl]-2-[2-(isobutylamino)-2-oxoethoxy]benzamide] | low-performing |  |
